The nature of test [1]: inhibitors of TNFa-induced NFkB p65 translocation, primary screen, imaging, HUVEC, MLSMR starter and 10KST1 sets (AID 438;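 active = inhibition above 20% together with a positive visual image hit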;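 note: compound added about 3h40 before a 20 min TNFalpha stimulation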;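 for inhibition: signal is the nuclear over cytoplasmic p65 intensity ratio per well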). The settings on record: HUVEC TNFa-induced p65 nuclear translocation; cell count: measured here: nuclei count (cytotoxicity indicator), at 2.08 µM; inhibition: at 2 µM, stronger effect = higher value, 0% TNFa-plus-vehicle, 100% no-TNFa wells.
Test [2] in a line: endothelial E-selectin expression blockers – imaging, HUVEC, immunofluorescence, MLSMR starter and 10KST1 sets, primary screen (AID 487;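 active = visually confirmed hit in the image check and inhibition above 20%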;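 for inhibition: signal is fraction of cell area covered by stained E-selectin grains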;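 for nuclei count: 100% = median nuclei count of all wells on the same plate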). The settings on record: HUVEC TNFalpha-induced E-selectin immunofluorescence imaging, at 2 µM; inhibition: stronger effect = higher value; nuclei count: measured here: cell number, toxicity.
The nature of test [3]: Primary imaging screen for DUSP6 inhibitors that restore phospho-Erk in transfected HeLa cells, chemical complementation (AID 609;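 active = compounds giving at least 50% inhibition in the cell-based MKP-3 phosphatase rescue imaging test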;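 for inhibition: phospho-Erk level distribution per well compared with pooled transfected vehicle control wells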). The note with it: HeLa MKP-3 transfected, phospho-Erk imaging KS statistic, at 10 µM, cells stimulated with TPA for 15 min.
Test [4] has as its target Dual specificity protein phosphatase 6 (Homo sapiens) (UniProt Q16828). Described as above. The note with it: HeLa MKP-3 transfected, phospho-Erk imaging KS statistic; at 10 µM; stronger effect = higher value; cells stimulated with TPA for 15 min.
Test [5] addresses Voltage-gated potassium channel subunit beta-2 (Rattus norvegicus) (UniProt P62483). Nature of the test: inhibitors of rat Kvbeta2 reductase activity – biochemical, NADPH fluorescence, primary screen (AID 622;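 active = fluorescence slope higher than the sample average by over 3 SD, cut at about -0.22 in these data, passing the limit was not always enough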;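 note: slope of raw intensity against log time taken from 70 to 1610 s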). The note with it: recombinant KvBeta, 4-cyanobenzaldehyde reduction, at 10 µM, stronger effect = higher value.
The target is the same in test [6]. Nature of the test: enhancers of rat Kvbeta2 NADPH turnover – biochemical, NADPH fluorescence, primary screen (AID 623;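 active = NADPH fluorescence slope more negative than the mean of all samples by about 3 SD, 99.7% confidence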;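 note: fluorescence intensity change per second fitted from 20 to 320 s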). The note with it: Recombinant KvBeta, NADPH fluorescence decrease slope, 10 min; at 10 µM; stronger effect = lower value.
Test [7] addresses Alpha-2C adrenergic receptor (Homo sapiens) (UniProt P18825). The test is described as follows: compounds altering alpha2C-coupled GIRK flux – cell-based, HEK293 alpha2C/GIRK1/2, thallium flux, primary screen (AID 624;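 active = fluorescence slope after compound addition differing from the mean of all screened samples at 99.7% confidence, in either direction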;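 note: slope of fluorescence ratio to pre-addition baseline per second over 15 to 24 s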). The note with it: thallium flux BTC fluorescence, at 10 µM, actives lie on both sides.
Test [8] is described as follows: inhibitors of larval lipid processing in zebrafish, primary screen, whole organism, PED6 fluorescence, gall bladder and intestine (AID 686).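 Note: larvae 5 to 7 days old with five fish per well; signal comes from phospholipase A2 cleavage of quenched PED6 carried via bile.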 The settings on record: Zebrafish larvae PED6 lipid processing, fluorescence scoring; screened at 20 µM (by protocol). Put shortly:
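Incubation: overnight exposure of larvae to compound plus PED6 / Test system: live zebrafish larvae aged 5-7 days, whole organism / Amount: 5 larvae per well / Read-out basis: visual per-well fluorescence inhibition score / Signal: visual fluorescence microscopy scoring of gall bladder, gut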

Test [9] can be described thus: loss of swimming-algae plug formation – whole organism, Chlamydomonas reinhardtii, WT vs cilia-less mutant, absorbance, 96-well, primary screen (AID 463189;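 active = inhibition at or above 50% relative to wild type and mutant plate controls; inactive = inhibition below 50%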;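 note: 0% = wild type cc124 cells in DMSO and 100% = ciliumless bld1 mutant cells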). The settings on record: Chlamydomonas reinhardtii gravitaxis, OD600 absorbance, 2 days; at 10 µM; stronger effect = higher value.
The mark [10] stands for this setting: measured here: cell density z-score.
The mark [11] stands for this setting: measured here: nuclear c-Myc green intensity z-score.
Where [12] appears, read: measured here: nuclear pErk red intensity z-score, stronger effect = higher value.

SMILES strings stand for the structures. Activity calls are given as the source filed them.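 Rule for the calls, unless noted: active = a full or partial loss of lipid-probe fluorescence in the fish gall bladder, intestine or both, judged by eye; inactive = no fluorescence loss, or compound toxic to the fish.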

Data on 13 compounds can be found in PubChem BioAssay.

Dual specificity protein phosphatase 6 (Homo sapiens), sequence (Q16828 whole entry, looked up): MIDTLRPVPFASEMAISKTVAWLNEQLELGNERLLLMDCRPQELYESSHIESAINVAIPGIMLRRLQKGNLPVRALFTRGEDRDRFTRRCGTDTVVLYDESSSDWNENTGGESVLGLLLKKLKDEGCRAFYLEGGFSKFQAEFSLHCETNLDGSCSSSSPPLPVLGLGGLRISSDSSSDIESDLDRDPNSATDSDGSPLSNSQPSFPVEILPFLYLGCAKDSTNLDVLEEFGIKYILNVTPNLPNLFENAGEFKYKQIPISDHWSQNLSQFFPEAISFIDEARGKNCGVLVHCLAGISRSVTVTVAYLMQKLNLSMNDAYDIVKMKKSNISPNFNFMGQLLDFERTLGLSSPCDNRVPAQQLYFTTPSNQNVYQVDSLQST
Voltage-gated potassium channel subunit beta-2 (Rattus norvegicus), sequence (P62483 whole entry, looked up): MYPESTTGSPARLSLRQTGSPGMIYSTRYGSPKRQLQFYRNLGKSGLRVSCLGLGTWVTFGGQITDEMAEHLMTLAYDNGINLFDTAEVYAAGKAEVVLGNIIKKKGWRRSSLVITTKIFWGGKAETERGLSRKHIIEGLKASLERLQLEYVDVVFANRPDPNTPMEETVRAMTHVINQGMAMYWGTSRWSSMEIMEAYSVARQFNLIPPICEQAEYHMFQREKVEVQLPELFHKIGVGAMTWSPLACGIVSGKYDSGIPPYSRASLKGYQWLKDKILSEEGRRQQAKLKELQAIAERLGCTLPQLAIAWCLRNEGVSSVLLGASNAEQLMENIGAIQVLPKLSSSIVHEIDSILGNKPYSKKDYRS
Alpha-2C adrenergic receptor (Homo sapiens), sequence (P18825 whole entry, looked up): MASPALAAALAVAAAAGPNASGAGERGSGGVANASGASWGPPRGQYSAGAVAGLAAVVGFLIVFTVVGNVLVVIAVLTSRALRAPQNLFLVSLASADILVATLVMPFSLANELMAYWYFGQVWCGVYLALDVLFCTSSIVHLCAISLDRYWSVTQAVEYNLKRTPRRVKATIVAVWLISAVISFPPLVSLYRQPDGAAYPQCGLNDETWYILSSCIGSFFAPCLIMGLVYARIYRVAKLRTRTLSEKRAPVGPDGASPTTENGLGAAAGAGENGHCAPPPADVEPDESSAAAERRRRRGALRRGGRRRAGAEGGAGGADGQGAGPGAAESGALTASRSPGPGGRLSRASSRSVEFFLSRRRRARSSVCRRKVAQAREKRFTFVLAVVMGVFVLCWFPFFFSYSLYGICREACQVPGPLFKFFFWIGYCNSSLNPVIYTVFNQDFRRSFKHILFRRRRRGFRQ

`COc1ccc2c(c1OC)C(=O)N1c3ccccc3C(=O)N(c3ccccc3)C21` (centres undefined): in [1], the cell count turned out to be 475. Further, the inhibition was -9.6% (inactive) in [1], -84.9% (inactive) in test [2], 2.46% (inactive) in test [4] and 3.79% (inactive) in test [9]. This compound also had a nuclei count in test [2] of 169%. In addition, the z-score in [3] (setting [10]) is 0.407; in test [3] (setting [11]), -0.0149; in test [3] (setting [12]) it was -0.273. Besides, the fluorescence slope in [5] is -0.319 (inactive). Moreover, the NADPH fluorescence slope in test [6] is -5.5e-06 (inactive). In addition, the slope in test [7] is 0.00449 (inactive). In [8], the result was inactive.

Regarding `CSC(=Nc1ccccc1)C1=C(O)COC1=O`, in test [1], the cell count is 315. Besides, the inhibition was -17.4% (inactive) in [1], -75.7% (inactive) in test [2], 5.26% (inactive) in test [4] and -2.91% (inactive) in test [9]. This compound also showed a nuclei count in [2] of 139%. Also, the z-score in test [3] (setting [10]) was 1.64; in test [3] (setting [11]), -0.593; in test [3] (setting [12]), -1.01. Further, the fluorescence slope in test [5] was -0.419 (inactive). For the same compound, the NADPH fluorescence slope in test [6] was -8.2e-05 (inactive). Also, the slope in test [7] was 0.00729 (inactive). In addition, the compound was called inactive in test [8].

For `C=CCOC(=O)C1=C(C)OC(N)=C(C#N)C1c1ccoc1` (centres undefined), the cell count in test [1] is 564. Besides, the inhibition in [1] was 2.9% (inactive); in test [2], -24.3% (inactive); in test [4] it was 2.46% (inactive); in test [9], 26.4% (inactive). In [2], this compound came in with a nuclei count of 166%. Moreover, the z-score in [3] (setting [10]) is -0.735; in test [3] (setting [11]), -0.099; in test [3] (setting [12]), 0.124. Also, the fluorescence slope in [5] was -0.32 (inactive). The NADPH fluorescence slope in test [6] was 2.2e-05 (inactive). Besides, in test [7], the slope was 0.00536 (inactive). In [8], the compound was called inactive.

For `CCOC(=O)CC1=NC(=O)CS1`, the cell count in test [1] came out at 636. Also, the inhibition was -20.6% (inactive) in [1], -40.7% (inactive) in test [2], -5.62% (inactive) in test [4] and 11.6% (inactive) in [9]. In test [2], this compound came in with a nuclei count of 179%. For the same compound, the values for the z-score in test [3] (setting [10]), in test [3] (setting [11]) and in test [3] (setting [12]) were -0.153, -1.04 and 1.51, respectively. Moreover, the fluorescence slope in [5] is -0.455 (inactive). Moreover, the NADPH fluorescence slope in test [6] was -5.7e-05 (inactive). In test [7], the slope was 0.00579 (inactive). The compound was called inactive in test [8].

`Cn1c(O)c(C=Nc2ccc(Cc3ccncc3)cc2)c(=O)n(C)c1=O`: the cell count in test [1] turned out to be 642. Besides, the inhibition in test [1] is 6.6% (inactive); in test [2], -91% (inactive); in test [4], 4.25% (inactive); in test [9], -1.46% (inactive). Further, the nuclei count in [2] came to 136%. The z-score in [3] (setting [10]) is -1.1; in [3] (setting [11]), -0.451; in test [3] (setting [12]) it was 0.687. Moreover, the fluorescence slope in test [5] was -0.486 (inactive). Moreover, in test [6], the NADPH fluorescence slope was -9.5e-05 (inactive). In addition, in [7], the slope is 0.00577 (inactive). Moreover, in test [8], the outcome was inactive.

Turning to `Cc1cc(OCCN2CCOCC2)nc2ccccc12`, the cell count in test [1] came to 358. The inhibition is -29.5% (inactive) in test [1], -231% (inactive) in test [2], -10.5% (inactive) in [4] and 22.7% (inactive) in test [9]. Further, in [2], the nuclei count amounted to 135%. Besides, the z-score in test [3] (setting [10]) was 0.234; in test [3] (setting [11]), -1.97; in test [3] (setting [12]), -1.2. Also, in test [5], the fluorescence slope is -0.431 (inactive). In addition, the NADPH fluorescence slope in test [6] is -9.4e-05 (inactive). Also, the slope in test [7] is 0.00613 (inactive). For the same compound, in [8], the call was inactive.

As to `CN(C)c1ccc(C=NCCC2(O)CCOC(C)(C)C2)cc1` (centres undefined), the cell count in [1] was 326. Besides, the inhibition was -27% (inactive) in [1], -218% (inactive) in [2], 8.76% (inactive) in test [4] and -4.27% (inactive) in test [9]. Also, the nuclei count in [2] turned out to be 173%. Moreover, the z-score in test [3] (setting [10]) was -0.673; in test [3] (setting [11]) it was -1.17; in test [3] (setting [12]), -0.362. Moreover, the fluorescence slope in test [5] was -0.416 (inactive). In addition, the NADPH fluorescence slope in test [6] was -0.000167 (inactive). Moreover, the slope in test [7] is 0.00576 (inactive). The call in test [8] was inactive.

On to `CCOC(=O)c1cc2c(=O)n3cccc(C)c3nc2n(C)c1=N`, for which the cell count in test [1] was determined as 622. Also, the inhibition in [1] is -8.8% (inactive); in test [2] it was -51.9% (inactive); in [4] it was 6.04% (inactive); in [9], 119% (active). For the same compound, in [2], the nuclei count amounted to 142%. The z-score in test [3] (setting [10]) was 1.38; in test [3] (setting [11]), -1.25; in test [3] (setting [12]) it was -0.0406. Besides, in [5], the fluorescence slope is -0.436 (inactive). In addition, the NADPH fluorescence slope in [6] is -8.5e-05 (inactive). Besides, in test [7], the slope is 0.00241 (inactive). Moreover, the compound was classed as inactive in [8].

Take `CCn1cc(C(=O)NCc2ccccn2)c(=O)c2cc(F)c(N3CCN(C)CC3)cc21`: in [1], the cell count is 461. Further, the inhibition is -3.5% (inactive) in test [1], -38.2% (inactive) in test [2], -0.624% (inactive) in test [4] and 6.37% (inactive) in [9]. Also, in test [2], the nuclei count came out at 185%. For the same compound, the z-score in [3] (setting [10]) was -1.96; in test [3] (setting [11]) it was 2.4; in test [3] (setting [12]), 0.403. Besides, the fluorescence slope in test [5] is -0.292 (inactive). The NADPH fluorescence slope in test [6] was -3e-05 (inactive). The slope in [7] was 0.00581 (inactive). The outcome in test [8] was inactive.

Take `Cn1c(=O)c2c(nc(NCc3ccc4c(c3)OCO4)n2Cc2ccc(F)cc2)n(C)c1=O`: the cell count in test [1] was determined as 600. The inhibition in test [1] was 3.1% (inactive); in [2], -39.4% (inactive); in test [4], -2.91% (inactive); in [9], 2.97% (inactive). The compound also registered a nuclei count in test [2] of 152%. The z-score in test [3] (setting [10]) is -0.468; in [3] (setting [11]), -0.0841; in [3] (setting [12]) it was -0.555. Besides, the fluorescence slope in test [5] was -0.511 (inactive). The NADPH fluorescence slope in [6] is -8.9e-05 (inactive). Further, the slope in [7] is 0.00456 (inactive). Moreover, the compound was called inactive in [8].

In the case of `COc1ccc(CCNC(=O)c2ccc(=O)[nH]n2)cc1OC`, the cell count in [1] is 452. The inhibition is -9.3% (inactive) in test [1], -124% (inactive) in [2], 7.48% (inactive) in test [4] and 1.24% (inactive) in [9]. Further, in test [2], the nuclei count was found to be 113%. Further, the z-score is -0.121 in test [3] (setting [10]), -0.331 in [3] (setting [11]) and -0.384 in test [3] (setting [12]). Further, the fluorescence slope in [5] is -0.517 (inactive). The NADPH fluorescence slope in test [6] is -0.000115 (inactive). In test [7], the slope is 0.00414 (inactive). For the same compound, in [8], the call was inactive.

Consider `CC(C)Nc1nc(NC(C)C)nc(N(C)n2cnnc2)n1`, for which the cell count in test [1] was found to be 629. The inhibition in test [1] was -8.8% (inactive); in test [2] it was 27.2% (inactive); in test [4], 20.8% (inactive); in test [9], -5.15% (inactive). The compound also registered a nuclei count in test [2] of 188%. The z-score in [3] (setting [10]) is 0.189; in [3] (setting [11]), -1.82; in test [3] (setting [12]), 0.165. Further, the fluorescence slope in test [5] is -0.482 (inactive). For the same compound, the NADPH fluorescence slope in test [6] is -0.000155 (inactive). Moreover, the slope in [7] is 0.0051 (inactive). For the same compound, the call in test [8] was inactive.

`CN1C(=S)SC(N(O)C(=O)Nc2ccccc2)C1(C)C` (centres undefined): the cell count in test [1] came out at 486. Besides, the inhibition is 8.3% (inactive) in [1], -95.4% (inactive) in test [2], 7.73% (inactive) in [4] and -9.05% (inactive) in [9]. For the same compound, the nuclei count in test [2] was determined as 168%. Besides, the results for the z-score in test [3] (setting [10]), in [3] (setting [11]) and in test [3] (setting [12]) were 0.407, -0.73 and 0.0884, respectively. In addition, the fluorescence slope in test [5] was -0.52 (inactive). Also, in [6], the NADPH fluorescence slope is -0.000109 (inactive). Besides, the slope in test [7] is 0.00576 (inactive). For the same compound, in [8], the compound was classed as inactive.

In general, inhibition refers to the drop in the measured response relative to a control, in per cent.
